Experimental data published in ChEMBL document CHEMBL3124864, “Development of antimycobacterial tetrahydrothieno[2,3-c]pyridine-3-carboxamides and hexahydrocycloocta[b]thiophene-3-carboxamides: Molecular modification from known antimycobacterial lead” (Eur J Med Chem, 2014).
Converted amounts (≈) assume the structure as drawn.

Key:
[1] = Cytotoxicity against mouse RAW264.7 cells assessed as growth inhibition at 50 uM after 72 hrs by MTT assay; format: cell-based; conditions: read-out: GI
Outline: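 RAW 264.7 cells were exposed to compound for 72 h. Viability was read as cellular conversion of MTT to formazan using a non-radioactive cell proliferation kit. Results were expressed as percentage growth inhibition.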

[2] = tested on: Mycobacterium tuberculosis; assay: Antitubercular activity against Mycobacterium tuberculosis H37Rv ATCC 27294 after 28 days by two-fold serial dilution method in presence of efflux pump inhibitor verapamil; format: functional; conditions: H37Rv ATCC 27294, 672 h
[3] = tested on: Mycobacterium tuberculosis; assay: Antitubercular activity against Mycobacterium tuberculosis H37Rv ATCC 27294 after 28 days by two-fold serial dilution method; format: functional; conditions: H37Rv ATCC 27294, 672 h
Outline: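 Agar dilution on Middlebrook 7H11 with OADC, compound incorporated as two-fold serial dilutions. Inoculum from fresh 7H11/OADC slants, adjusted to 1 mg/mL wet weight in 0.05% Tween 80 saline and diluted 10^-2 to about 10⁷ cfu/mL, then spotted onto the drug-containing agar. Growth read after 28 days. MIC taken as the lowest concentration giving complete inhibition.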

[4] = Selectivity index of cytotoxicity against mouse RAW264.7 cells to antitubercular activity against Mycobacterium tuberculosis H37Rv ATCC 27294; format: toxicity, cell-based; conditions: read-out: Selectivity Index

Row | SMILES | inhibition at 72 h, 50 µM [1] [%] | MIC [2] [µM] | MIC [3] [µM] | selectivity ratio [4]
1 | NC(=O)c1c(NC(=O)C2CCCCC2)sc2c1CCCCCC2 | 16.6 | 3.11 | 9.33 (≈ 3.12 µg/mL) | 
2 | NC(=O)c1c(NC(=O)c2ccccc2)sc2c1CCCCCC2 | 26.6 | 5.06 | 15.2 (≈ 4.99 µg/mL) | 
3 | NC(=O)c1c(NC(=O)C2CCCC2)sc2c1CCCCCC2 | 18.3 | 9.73 | 9.73 (≈ 3.12 µg/mL) | 
4 | COc1ccccc1C(=O)Nc1sc2c(c1C(N)=O)CCCCCC2 | 24.8 | 6.96 | 13.9 (≈ 4.99 µg/mL) | 
5 | CN1CCc2c(sc(NC(=O)C3CC3)c2C(N)=O)C1 | 22.2 | 2.78 | 5.57 (≈ 1.56 µg/mL) | 
6 | CC[C@@H](CO)NCCN[C@@H](CC)CO [ETHAMBUTOL] |  | 3.82 | 7.64 (≈ 1.56 µg/mL) | 
7 | CN1CCc2c(sc(NC(=O)c3cccc4ccccc34)c2C(N)=O)C1 | 28.4 | 8.53 | 17.1 (≈ 6.24 µg/mL) | 
8 | Cc1ccc(C(=O)Nc2sc3c(c2C(N)=O)CCCCCC3)cc1 | 20.5 | 2.27 | 4.54 (≈ 1.55 µg/mL) | 
9 | NC(=O)c1c(NC(=O)c2cccc3ccccc23)sc2c1CCCCCC2 | 28.3 | 3.29 | 13.2 (≈ 4.99 µg/mL) | 
10 | NC(=O)c1c(NC(=O)c2cccc([N+](=O)[O-])c2)sc2c1CCCCCC2 | 36.1 | 16.7 | 16.7 (≈ 6.24 µg/mL) | 
11 | CN1CCc2c(sc(NC(=O)C3CCCCC3)c2C(N)=O)C1 | 18.3 | 2.58 | 7.76 (≈ 2.49 µg/mL) | 
12 | CC(=O)N1CCc2c(sc(NC(=O)C3CC3)c2C(N)=O)C1 |  |  | 81.2 (≈ 24.9 µg/mL) | 
13 | COc1ccccc1C(=O)Nc1sc2c(c1C(N)=O)CCN(C(C)=O)C2 |  |  | 66.8 (≈ 25 µg/mL) | 
14 | CC(=O)Nc1sc2c(c1C(N)=O)CCN(C(C)=O)C2 |  |  | 88.6 (≈ 24.9 µg/mL) | 
15 | Cc1ccc(C(=O)Nc2sc3c(c2C(N)=O)CCN(C)C3)cc1 |  |  | 37.9 (≈ 12.5 µg/mL) | 
16 | CC(=O)N1CCc2c(sc(NC(=O)c3ccccc3)c2C(N)=O)C1 |  |  | 72.7 (≈ 24.9 µg/mL) | 
17 | NC(=O)c1c(NC(=O)C2CC2)sc2c1CCCCCC2 | 16.9 | 8.53 | 17.1 (≈ 4.99 µg/mL) | 

Row | SMILES | inhibition at 72 h, 50 µM [1] [%] | MIC [2] [µM] | MIC [3] [µM] | selectivity ratio [4]
18 | CC(=O)N1CCc2c(sc(NC(=O)c3cccc4ccccc34)c2C(N)=O)C1 |  |  | 63.5 (≈ 25 µg/mL) | 
19 | NNC(=O)c1ccncc1 [ISONIAZID] |  | 0.72 | 0.72 (≈ 0.0987 µg/mL) | 
20 | CC(=O)N1CCc2c(sc(NC(=O)c3ccc(Oc4ccccc4)cc3)c2C(N)=O)C1 |  |  | 57.3 (≈ 25 µg/mL) | 
21 | CC(=O)Nc1sc2c(c1C(N)=O)CCN(C)C2 |  |  | 39.4 (≈ 9.99 µg/mL) | 
22 | CC(=O)N1CCc2c(sc(NC(=O)c3cccs3)c2C(N)=O)C1 |  | 4.57 | 9.15 (≈ 3.2 µg/mL) | 13
23 | CC(=O)N1CCc2c(sc(NC(=O)C3CCCC3)c2C(N)=O)C1 |  |  | 74.4 (≈ 25 µg/mL) | 
24 | CC(=O)N1CCc2c(sc(NC(=O)c3cccc([N+](=O)[O-])c3)c2C(N)=O)C1 |  |  | 64.3 (≈ 25 µg/mL) | 
25 | CN1CCc2c(sc(NC(=O)c3ccccc3)c2C(N)=O)C1 |  |  | 37.9 (≈ 11.9 µg/mL) | 
26 | CN1CCc2c(sc(NC(=O)c3cccc([N+](=O)[O-])c3)c2C(N)=O)C1 |  |  | 34.6 (≈ 12.5 µg/mL) | 
27 | CC(=O)N1CCc2c(sc(NC(=O)c3ccc(C)cc3)c2C(N)=O)C1 |  |  | 69.8 (≈ 24.9 µg/mL) | 
28 | COc1ccccc1C(=O)Nc1sc2c(c1C(N)=O)CCN(C)C2 |  |  | 36.1 (≈ 12.5 µg/mL) | 
29 | CC(=O)N1CCc2c(sc(NC(=O)C3CCCCC3)c2C(N)=O)C1 |  |  | 71.4 (≈ 25 µg/mL) | 
30 | CC(=O)Nc1sc2c(c1C(N)=O)CCCCCC2 | 24.6 | 9.36 | 18.7 (≈ 4.99 µg/mL) | 
31 | CN1CCc2c(sc(NC(=O)C3CCCC3)c2C(N)=O)C1 | 18.2 | 5.06 | 5.06 (≈ 1.56 µg/mL) | 
32 | O=C(O)c1cn(C2CC2)c2cc(N3CCNCC3)c(F)cc2c1=O [CIPROFLOXACIN] |  | 9.41 | 9.41 (≈ 3.12 µg/mL) | 
33 | NC(=O)c1c(NC(=O)c2ccc(Oc3ccccc3)cc2)sc2c1CCCCCC2 | 22.2 | 1.23 | 3.7 (≈ 1.56 µg/mL) | > 10
34 | CN1CCc2c(sc(NC(=O)c3ccc(Oc4ccccc4)cc3)c2C(N)=O)C1 |  |  | 30.6 (≈ 12.5 µg/mL) | 
